# Results reported in ChEMBL document CHEMBL1138091, “Privileged structure based ligands for melanocortin-4 receptors--aliphatic piperazine derivatives” (Bioorg Med Chem Lett, 2006).
# Target: Melanocortin receptor 4 (Homo sapiens, UniProt P32245)
# Assay: Inhibition of [125I]NDP-alpha-MSH binding to human MC4R transfected in HEK293 cells
# Type: cell-based
# Outline: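 Competition binding against ¹²⁵I-NDP-α-MSH on HEK293 cells stably expressing human MC4 receptor; affinity taken from inhibition of radioligand binding. Each value is the mean of at least two determinations, with the binding assay's average error given as 15%.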
# Sequence of Melanocortin receptor 4 (P32245 whole entry): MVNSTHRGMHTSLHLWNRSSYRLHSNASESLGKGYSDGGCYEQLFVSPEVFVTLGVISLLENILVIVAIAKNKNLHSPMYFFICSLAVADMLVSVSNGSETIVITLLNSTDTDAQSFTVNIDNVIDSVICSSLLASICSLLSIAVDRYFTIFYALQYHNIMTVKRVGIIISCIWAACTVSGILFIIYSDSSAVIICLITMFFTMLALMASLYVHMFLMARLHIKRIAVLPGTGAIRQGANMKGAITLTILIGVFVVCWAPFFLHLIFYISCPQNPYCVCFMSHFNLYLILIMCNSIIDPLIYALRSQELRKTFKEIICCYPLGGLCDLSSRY
row,Compound,Ki [nM]
1,CCN(CC(C1CCCCC1)N1CCN(C(=O)[C@@H](Cc2ccc(Cl)cc2)NC(=O)CC2Cc3ccccc3N2)CC1)S(C)(=O)=O (stereo in doubt; 34),3
2,O=C(CC1Cc2ccccc2N1)N[C@H](Cc1ccc(Cl)cc1)C(=O)N1CCN(C(CC2CCCCC2)CC2CCCCC2)CC1 (some centres not stated),326
3,CS(=O)(=O)NCC(C1CCCCC1)N1CCN(C(=O)[C@@H](Cc2ccc(Cl)cc2)NC(=O)CC2Cc3ccccc3N2)CC1 (some centres not stated),26
4,O=C(CC1Cc2ccccc2N1)N[C@H](Cc1ccc(Cl)cc1)C(=O)N1CCN(C(CN2C(=O)CCC2=O)C2CCCCC2)CC1 (stereo in doubt; 36),10
5,CCN(CC(C1CCCCC1)N1CCN(C(=O)[C@@H](Cc2ccc(Cl)cc2)NC(=O)CC2Cc3ccccc3N2)CC1)C(C)=O (stereo in doubt; 35a),2
6,O=C(CC1Cc2ccccc2N1)N[C@H](Cc1ccc(Cl)cc1)C(=O)N1CCN(C(CN2C(=O)CCC2=O)C2CCCCC2)CC1 (stereo in doubt; 36b),18
7,O=C(CC1Cc2ccccc2N1)N[C@H](Cc1ccc(Cl)cc1)C(=O)N1CCN(C(CN2C(=O)CCC2=O)C2CCCCC2)CC1 (stereo in doubt; 36a),10
8,O=C(CC1Cc2ccccc2N1)N[C@H](Cc1ccc(Cl)cc1)C(=O)N1CCN(C(C2CCCCC2)C2CCCCC2)CC1 (some centres not stated),35
9,CC(C)CC(CC(C)C)N1CCN(C(=O)[C@@H](Cc2ccc(Cl)cc2)NC(=O)CC2Cc3ccccc3N2)CC1 (some centres not stated),18
10,CCN(CC(C1CCCCC1)N1CCN(C(=O)[C@@H](Cc2ccc(Cl)cc2)NC(=O)n2cc3ccccc3c2)CC1)S(C)(=O)=O (some centres not stated),7
11,CC(C)CC(C1CCCCC1)N1CCN(C(=O)[C@@H](Cc2ccc(Cl)cc2)NC(=O)CC2Cc3ccccc3N2)CC1 (some centres not stated),54
12,O=C(CC1Cc2ccccc2N1)N[C@H](Cc1ccc(Cl)cc1)C(=O)N1CCN(C(CC2CCCCC2)CN2CCOCC2)CC1 (some centres not stated),10
13,CCN(CC(C1CCCCC1)N1CCN(C(=O)[C@@H](Cc2ccc(Cl)cc2)NC(=O)CC2Cc3ccccc3N2)CC1)S(C)(=O)=O (stereo in doubt; 34a),6

# Now from value to compound:
row,Ki [nM],Compound
1,3,CCN(CC)CC(C1CCCCC1)N1CCN(C(=O)[C@@H](Cc2ccc(Cl)cc2)NC(=O)CC2Cc3ccccc3N2)CC1 (stereo in doubt; 28)
2,148,CCN(CC)C(=O)C(C1CCCCC1)N1CCN(C(=O)[C@@H](Cc2ccc(Cl)cc2)NC(=O)CC2Cc3ccccc3N2)CC1 (some centres not stated)
3,3430,CCN(CC)CC(C)N1CCN(C(=O)[C@@H](Cc2ccc(Cl)cc2)NC(=O)[C@H]2Cc3ccccc3CN2)CC1 (some centres not stated)
4,20,CCN(CC)CC(c1ccccc1F)N1CCN(C(=O)[C@@H](Cc2ccc(Cl)cc2)NC(=O)[C@H]2Cc3ccccc3CN2)CC1 (some centres not stated)
5,3,CCN(CC)CC(C1CCCCC1)N1CCN(C(=O)[C@@H](Cc2ccc(Cl)cc2)NC(=O)CC2Cc3ccccc3N2)CC1 (stereo in doubt; 28a)
6,4,CCN(CC)CC(C1CCCC1)N1CCN(C(=O)[C@@H](Cc2ccc(Cl)cc2)NC(=O)[C@H]2Cc3ccccc3CN2)CC1 (some centres not stated)
7,5,CCN(CC)CC(CC1CCCCC1)N1CCN(C(=O)[C@@H](Cc2ccc(Cl)cc2)NC(=O)CC2Cc3ccccc3N2)CC1 (some centres not stated)
8,13,CCN(CC)CC(C1CCCCCC1)N1CCN(C(=O)[C@@H](Cc2ccc(Cl)cc2)NC(=O)[C@H]2Cc3ccccc3CN2)CC1 (some centres not stated)
9,3,CCN(CC(C1CCCCC1)N1CCN(C(=O)[C@@H](Cc2ccc(Cl)cc2)NC(=O)CC2Cc3ccccc3N2)CC1)C(C)=O (stereo in doubt; 35b)
10,4,CCN(CC)CC(C1CCCCC1)N1CCN(C(=O)[C@@H](Cc2ccc(Cl)cc2)NC(=O)[C@H]2Cc3ccccc3CN2)CC1 (some centres not stated)
11,8,CCN(CC(C1CCCCC1)N1CCN(C(=O)[C@@H](Cc2ccc(Cl)cc2)NC(=O)CC2Cc3ccccc3N2)CC1)C(C)=O (stereo in doubt; 35)
12,13,CCN(CC)CC(CC1CCCCC1)N1CCN(C(=O)[C@@H](Cc2ccc(Cl)cc2)NC(=O)[C@H]2Cc3ccccc3CN2)CC1 (some centres not stated)
13,5,CCN(CC)CC(C1CCCCC1)N1CCN(C(=O)[C@@H](Cc2ccc(Cl)cc2)NC(=O)CC2Cc3ccccc3N2)CC1 (stereo in doubt; 28b)
14,70,CCN(CC)CC1(N2CCN(C(=O)[C@@H](Cc3ccc(Cl)cc3)NC(=O)[C@H]3Cc4ccccc4CN3)CC2)CCCC1
